{"source": "paper PMC7523912", "about": "(ACS applied bio materials, 2019)", "molecules": {"B1": {"name": "diluent peptide amphiphile (palmitoyl-V3A3E3), as self-assembled nanofibers (peptide)", "peptide": "Palmitoyl-VVVAAAEEE-NH2"}}, "key": {"[1]": {"settings": "no reference or method printed; cited from earlier work"}, "[2]": {"test_system": "PDGF-BB mediated proliferation of normal human lung fibroblasts (NHLF)", "experiment": "Inhibition of PDGF-BB mediated proliferation assay", "assay_type": "cell-based", "settings": "PDGF-BB only samples, CyQuant", "outline": "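NHLF at passage 3–4 were grown in DMEM with 10% FBS and 1% penicillin/streptomycin. Cells were seeded at 10,000/well, recovered overnight, then starved 6 h in 0.5% FBS. PDGF-BB was given as 1:2 serial dilutions from 100 to 1.56 ng/mL, alone or with 500 nM free aptamer, 100 μM diluent PA, or apt-PAN (500 nM aptamer-PA, 100 μM total PA). CyQuant Direct was read at 24 and 48 h, normalised to growth-factor-only wells, with three independent experiments, mean ± SD.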"}, "[3]": {"biological_target": "platelet-derived growth factor-BB (UniProt P01127 82-190)", "sequence (P01127 82-190)": "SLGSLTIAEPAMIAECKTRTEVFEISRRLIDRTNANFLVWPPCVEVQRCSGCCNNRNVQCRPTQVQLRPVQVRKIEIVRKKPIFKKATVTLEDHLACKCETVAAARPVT", "experiment": "BLI"}}, "note": "*: point of attachment. Palmitoyl = CCCCCCCCCCCCCCCC(=O)*", "data": [{"molecule": "PDGF-BB: Platelet derived growth factor-BB", "values": [{"measurement": "isoelectric point", "setting": "[1]", "value": 9.8}, {"measurement": "increase in total DNA, after 48 hours", "setting": "[2]", "value": "more than two-fold"}]}, {"molecule": "B1", "values": [{"measurement": "koff", "setting": "[3]", "value": 0.000498, "unit": "s⁻¹"}, {"measurement": "kon", "setting": "[3]", "value": 1080, "unit": "M⁻¹ s⁻¹"}]}]}
